Assay outcomes from PubChem.
An excerpt weighted towards active compounds, which were near 2.2% of everything screened.
HIV Env fusion – HIV envelope-mediated fusion inhibition. HeLa-JRFL Env/CEM21 cell fusion, luciferase. inhibition, % at 12.3 µM. actives 1.1% (n = 360,000);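 active = mean replicate inhibition score of at least 50 and every replicate individually at or above 50; inconclusive = only one of the two criteria met; inactive = mean below 50 and not all replicates reaching 50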;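 note: 0% = plate neutral controls and 100% = maraviroc near 300 nM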
V-ATPase pH – alters yeast V-ATPase proton transport | S. cerevisiae, pHLuorin cytosolic pH fluorescence | response, % at 10 µM | actives 0.37% (n = 350,000) | AID 504577; in the data active = response mostly above about 7.3%, no sharp cut-off; inactive = mostly below about 5.4%; note: actives read high
NR2E3 ag-1 – agonists of human NR2E3 nuclear receptor | actives 0.35% (n = 360,000) | Q9Y5X4 | inhibition of corepressor binding, % at 3.98 µM | CHO-S Gal4-NCOR/VP16-NR2E3 two-hybrid, luciferase;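 active = inhibition above the mean of all tested compounds plus 3 SD, cut at about 70% in these data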;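 note: 0% = DMSO with NR2E3 transfected cells and 100% = cells lacking NR2E3 construct; higher means lower luciferase signal from less NR2E3 corepressor binding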
Target sequence (Q9Y5X4 whole entry, looked up, the tested form may be a part): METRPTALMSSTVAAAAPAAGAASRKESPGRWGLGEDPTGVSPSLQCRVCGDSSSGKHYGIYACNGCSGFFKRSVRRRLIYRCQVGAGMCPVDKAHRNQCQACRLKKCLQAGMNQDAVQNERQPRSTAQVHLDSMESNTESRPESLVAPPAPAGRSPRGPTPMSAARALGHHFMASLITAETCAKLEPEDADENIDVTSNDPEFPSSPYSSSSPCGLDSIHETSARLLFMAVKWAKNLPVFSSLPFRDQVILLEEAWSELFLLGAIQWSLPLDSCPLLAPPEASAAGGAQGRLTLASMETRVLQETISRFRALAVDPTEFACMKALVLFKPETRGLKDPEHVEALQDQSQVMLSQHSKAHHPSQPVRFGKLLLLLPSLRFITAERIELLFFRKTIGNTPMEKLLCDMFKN
FXN GAA850 act – increases GAA850 frataxin promoter reporter activity | actives 0.56% (n = 360,000) | HEK293 lucGAA850 FXN promoter luciferase reporter, 24 h; percent of 10 µM SAHA response | AID 540364 | activation, % at 6 µM;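 active = activation above the average of all compounds screened plus 3 SD, cutoff fixed separately per campaign, cut at about 7.5% in these data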;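 note: 0% = DMSO wells and 100% = 10 µM SAHA wells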
GalR3 antagonist – antagonists of human GalR3. O60755. HEK293 GalR3-CNG cAMP membrane potential fluorescence; galR3 body fused to GalR1 C-terminus. inhibition, % at 3 µM. actives 0.44% (n = 360,000);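 active = inhibition above the screen-wide average plus 3 SD, cut at about 13% in these data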;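 note: forskolin and galanin both at EC90 stimulate the cells; cAMP rise reported by CNG channel membrane potential dye signal; 0% = forskolin plus galanin with DMSO and 100% = forskolin alone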
Target sequence (O60755 1-299 limits assumed): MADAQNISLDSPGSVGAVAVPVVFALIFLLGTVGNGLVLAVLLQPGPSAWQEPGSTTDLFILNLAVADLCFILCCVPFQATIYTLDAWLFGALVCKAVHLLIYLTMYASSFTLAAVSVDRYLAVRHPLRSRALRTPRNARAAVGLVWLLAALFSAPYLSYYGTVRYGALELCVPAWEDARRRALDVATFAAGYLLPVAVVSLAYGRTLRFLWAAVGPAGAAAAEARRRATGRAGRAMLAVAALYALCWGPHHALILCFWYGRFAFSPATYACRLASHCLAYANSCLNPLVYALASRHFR
NR2E3 ag-2 – activates human photoreceptor nuclear receptor NR2E3; inhibition of corepressor binding, % at 4.78 µM; GST-NR2E3/biotin-RetCOR TR-FRET, 1536-well; AID 2300; actives 0.12% (n = 320,000);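 active = percent inhibition above the cutoff of mean plus 3 SD of all tested compounds, set per screening campaign, cut at about 20% in these data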;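 note: 0% = DMSO wells and 100% = biotin wells as full block of FRET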
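Assay system: NR2E3–RetCOR corepressor complex. Quantity: 1.35 nM GST-NR2E3. Buffer or medium: pH 7.5 Tris-based buffer. Reagent: biotinylated RetCOR corepressor at 7 nM final. Schedule: 5 h at 4 °C. Detection: TR-FRET, emission read at 617 and 671 nm. Replicates: one well per compound, singlicate testing.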
NR2E3 ag conf – confirmation of human NR2E3 agonists. shares compounds with NR2E3 ag-1. CHO-S mammalian two-hybrid NR2E3-NCOR, luciferase luminescence. inhibition, % at 3.98 µM. actives 51% (n = 2,300);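 active = average inhibition above a cutoff equal to the mean inhibition of all tested compounds plus one SD, cut at about 70% in these data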;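 note: 0% = DMSO in NR2E3 cells and 100% = DMSO in cells lacking NR2E3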
GAL4-VP16 luc – counter-screen for NR2E3 agonists: GAL4-VP16 reporter inhibitors; AID 624379; actives 29% (n = 2,300); CHO-S GAL4-VP16 luciferase reporter, luminescence; shares compounds with NR2E3 ag-1; inhibition, % at 3.98 µM;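 active = mean inhibition above a cutoff equal to the average over all tested compounds plus one standard deviation, cut at about 70% in these data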;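 note: luciferase from a UAS reporter driven by GAL4-VP16 transactivation; 0% = DMSO with VP16-transfected cells and 100% = DMSO with cells lacking VP16; higher means less reporter light so more repression of VP16 activity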
Starred values were filed as active, the others as inactive; ? = inconclusive; . = no result given; [ ] = dose if it differs, or a comment.

SMILES	HIV Env fusion	V-ATPase pH	NR2E3 ag-1	FXN GAA850 act	GalR3 antagonist	NR2E3 ag-2	NR2E3 ag conf	GAL4-VP16 luc
Cc1noc(C)c1NC(=O)Nc1ccc2c(c1)C(=O)N([C@H](C)CO)C[C@H](C)[C@@H](CN(C)C(=O)Nc1ccc(C(F)(F)F)cc1)OCCCC[C@@H](C)O2	-16[16.7 µM]	.	.	.	.	.	.	.
COc1ccc(C(C(=O)NC2CCCCC2)N(C(=O)CCl)c2ccc(OC)cc2)cc1 (stereo not given)	.	0	-30	-16	.	-2	.	.
COc1ccc(NC(=O)N(C)C[C@@H]2OCc3ccccc3-c3c(n(C)c4ccccc34)C(=O)N([C@@H](C)CO)C[C@@H]2C)c(OC)c1	-20[16.7 µM]	.	.	.	.	.	.	.
C[C@H](NC(=O)C[C@@H]1C[C@@H]2c3cc(NC(=O)C4CCOCC4)ccc3O[C@@H]2[C@@H](CO)O1)c1ccccc1	-8[16.7 µM]	.	.	.	.	.	.	.
CN(C(=O)CSc1cc(C(=O)c2nccn2C)c2ccccc2n1)c1ccccc1	-14	4	81*	-1	-7	-1	78*	61
O=C(CSc1nnnn1-c1ccc2c(c1)OCCO2)Nc1nc2c(s1)CCCC2	.	-1	96*	-2	-3	3	98*	5
CCCCN1CCc2c([nH]c3ccccc23)C1=O	.	-3	-147	5	-3	0	.	.
Cc1ccc([C@H]2C(C(=O)O)=CC[C@@H](c3ccc(Cl)cc3)N2S(=O)(=O)c2ccc(C)cc2)cc1	5	2	26	-2	-4	.	.	.
CO[C@H]1CN(C)C(=O)c2cc(NS(C)(=O)=O)ccc2OC[C@H](C)N(C(=O)CC2CC2)C[C@H]1C	-1[16.7 µM]	.	.	.	.	.	.	.
CC(=NNC(=S)Nc1cccc(C)c1)c1ccccn1	-29	3	67	-2	2	.	-63	-22
CC1=[N+](C)c2c(ccc3cccnc23)C1(C)C	34	1	92*	-5	24*	.	99*	85*
CCC(=O)N1CCc2cc(S(=O)(=O)CCC(=O)N3CCN(c4ccc(Cl)cc4)CC3)ccc21	24	1	60	-2	-2	0	70	44
CCC(=O)N(C)C[C@H]1Oc2cc(C#Cc3ccncc3)ccc2S(=O)(=O)N([C@@H](C)CO)C[C@@H]1C	-21[16.7 µM]	.	.	.	.	.	.	.
COc1ccccc1-c1ccc2c(c1)O[C@@H](CN(C)C(=O)Nc1cccc(F)c1)[C@H](C)CN([C@@H](C)CO)S2(=O)=O	-66[16.7 µM]	.	.	.	.	.	.	.
O=C(c1cc(COc2cccc3cnccc23)on1)N1CCC(c2ccccc2Cl)C1 (stereo not given)	15	4	95*	1	1	-1	78*	68
N#C/C(=N\Nc1ccc(Cl)cc1)C(=O)c1ccsc1	23	3	81*	-4	-6	0	100*	88*
CO[C@H]1CN(C)C(=O)c2cc(NC(=O)c3cc(C)on3)ccc2OC[C@@H](C)NC[C@H]1C	-4[16.7 µM]	.	.	.	.	.	.	.
C[C@H](NC(=O)c1nc[nH]c1C(=O)N[C@@H](Cc1ccccc1)C(=O)OC(C)(C)C)C(=O)OC(C)(C)C	-10	3	-5	-1	-2	-2	.	.
O=C(NC1CC1)C(=O)c1c[nH]c2ccccc12	-12	-3	-48	1	0	1	.	.
O=C(Nc1ccc(Cc2ccncc2)cc1)c1ccc(S(=O)(=O)N2CCOCC2)cc1	.	-3	53	-1	-3	-1	58	57
BrC(=C\c1ccccc1)/C=N/Nc1ccc2nncn2n1	-12	-1	-7	0	-7	0	.	.
CC1Sc2ccc(S(=O)(=O)N3CCN(c4ccccc4)CC3)cc2NC1=O (stereo not given)	4	-3	42	-2	-9	2	.	.
Cn1c(=S)c2[nH]c(SCC3CCCO3)nc2n(C)c1=O (stereo not given)	21	3	53	2	-3	.	38	-5
CCS(=O)(=O)Nc1ccc2c(c1)C(=O)N(C)[C@@H]1CC[C@H](CC(=O)N3CCN(C)CC3)O[C@H]1CO2	4[16.7 µM]	.	.	.	.	.	.	.
CCOc1ccccc1Nc1nc(-c2sc(NC(=O)c3ccco3)nc2C)cs1	13	2	13	-2	-1	0	.	.
SMILES	HIV Env fusion	V-ATPase pH	NR2E3 ag-1	FXN GAA850 act	GalR3 antagonist	NR2E3 ag-2	NR2E3 ag conf	GAL4-VP16 luc
COc1ccc(/C=N/Nc2cc(C)nc(-n3nc(C)cc3C)n2)c(OC)c1	37	-4	65	1	-3	2	8	5
O=C(c1ccc(C(F)(F)F)cc1)N1CCC(=O)N(C(COCc2ccc(Cl)cc2)Cc2ccccc2)CC1 (stereo not given)	28	5	9	-4	-7	0	.	.
Cc1ccc(OCc2ccc(C(=O)Nc3c(C)nn(Cc4c(F)c(F)c(F)c(F)c4F)c3C)o2)c([N+](=O)[O-])c1	30	3	51	0	0	-3	40	53
CC[C@H](C)C(=O)O[C@H]1C[C@@H](C)C=C2C=C[C@H](C)[C@H](CC[C@@H]3C[C@@H](O)CC(=O)O3)[C@H]21	.	4	24	1	5	2	48	19
CNc1snc(C)c1C(=O)OCC(=O)c1ccc(OC)c(F)c1	.	-1	53	0	-6	3	57	50
Cc1cc2nc(C)n(CCCNC(=O)Nc3cccc4ccccc34)c2cc1C	47	-1	62	0	-5	0	76*	67
COc1ccc(NC(=O)Nc2ccc3c(c2)C(=O)N([C@H](C)CO)C[C@H](C)[C@@H](CN(C)C(=O)Nc2cccc4ccccc24)O3)cc1	17[16.7 µM]	.	.	.	.	.	.	.
Cc1csc2c(N3CCN(C(=O)Nc4ccc(OC(F)(F)F)cc4)CC3)ncnc12	24	-2	63	2	-5	1	90*	71*
C[C@H](CO)N1C[C@H](C)[C@H](CN(C)Cc2ccccn2)Oc2ncc(C#Cc3cccc(F)c3)cc2C1=O	7[16.7 µM]	.	.	.	.	.	.	.
Cn1c(-c2ccccc2)c(C(=O)CCl)c2ccccc21	64*	4	48	-1	-8	.	-17	10
O=C(Nc1ccc(Cl)c(Cl)c1)c1cccc(S(=O)(=O)NCc2cccnc2)c1	?	-1	55	-5	5	-2	84*	72*
O=C(CN1CCC(Cc2ccccc2)CC1)NCCc1ccc(F)cc1	-3	-4	10	3	-6	2	.	.
COc1ccc(S(=O)(=O)N(C)C[C@H]2OCCCC[C@H](C)Oc3ccc(NS(=O)(=O)c4c(C)noc4C)cc3C(=O)N([C@H](C)CO)C[C@@H]2C)cc1	-60[16.7 µM]	.	.	.	.	.	.	.
CN(CCc1ccccn1)C(=O)CC1C(=O)NCCN1Cc1ccc(-c2ccccc2)cc1 (stereo not given)	9	1	-9	-1	-5	0	.	.
CCOC(=O)c1[nH]c(C)c(C(=O)N(C)C)c1C	-32	5	-18	-2	-7	3	.	.
CCOC(=O)N1CCC(NC(=O)C2CCCN(Cc3nc(-c4cccc(Cl)c4)oc3C)C2)CC1 (stereo not given)	35	0	84*	-2	.	0	88*	65
O=C1CCCN1c1ccc(S(=O)(=O)NCCOc2ccccc2)cc1	30	-2	57	-2	-8	-2	0	22
CC1=Nc2ccccc2/C1=C/c1sc(=N)n(-c2nccs2)c1O	.	1	76*	0	.	3	67	31
